Screens: PubChem, NMMLSC
Sampled rows, rich in hits. Any-hit rate of the full collection: about 2.5%.
MEKK2 WT-MEK5: modulators of MEK5 binding to wildtype MEKK2, primary screen, biochemical, multiplex bead flow cytometry, Alexa488-MEK5; Mitogen-activated protein kinase kinase kinase 2 (Homo sapiens), Q9Y2U5; actives 1.1% (n = 290,000); binding response (% of control), % at 10 µM; Alexa488-MEK5 binding to MEKK2 WT; actives lie on both sides; in the data active = binding response below about 67% or above about 130%
ABCG2 inh: ABCG2 efflux pump inhibitors, primary screen, multiplex with ABCB1, IgMXP3 cells, flow cytometry; JC-1 efflux; inhibition, % at 6.6 µM; actives 0.1% (n = 190,000);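 active = inhibition above 80%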;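 also: 0% = DMSO and 100% = nicardipine control wells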
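material = IgMXP3 (ABCG2) plus far-red-tagged CCRF-Adr (ABCB1) cells | amount = 3 million cells/mL, equal mix of both lines | also added = JC-1 transporter substrate | dosing = one concentration, 6.6 µM final | schedule = 10 min at 25 °C | measured by = flow cytometric JC-1 green MFI at 530 nm | read-out basis = percent efflux inhibition, scaled nicardipine 100% to DMSO 0%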
Efflux pump mplx: inhibitors of Candida efflux pumps in yeast, primary screen, S. cerevisiae, Nile Red, multiplex. inhibition, % at 10 µM. S. cerevisiae Candida pump triplex. actives 0.44% (n = 330,000);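 active = plate passing quality check with inhibition over a set limit, or well fluorescence over plate mean plus 4 SD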;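 also: Nile Red retained in pooled yeast measured as flow cytometry median fluorescence; 0% = buffer negative control and 100% = Enniatin B positive control; higher means more Nile Red kept so more efflux inhibition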
ABCB1 inh: ABCB1 efflux pump inhibitors, primary screen, cell-based, multiplex, flow cytometry, ABCG2 counter-screen. ATP-dependent translocase ABCB1 (Homo sapiens), P08183. CCRF-Adr cells, JC-1 efflux. inhibition, % at 6.6 µM. actives 0.067% (n = 190,000). AID 1326, 2008; in the data active = inhibition above about 40%;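 also: 0% = vehicle and 100% = reference inhibitor; higher value means more JC-1 retained so stronger ABCB1 efflux block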
MEKK2mut PB1 HTS: MEK5 binding signal on mutant MEKK2 PB1, primary screen, biochemical, multiplex bead flow cytometry, Alexa488-MEK5; percent response, % at 10 µM; actives 0.35% (n = 290,000); Alexa488-MEK5 binding to MEKK2 mutant; in the data active = percent response above about 24%, passing the limit was not always enough
MEKK3 PB1 HTS: modulators of MEKK3-MEK5 PB1 binding, primary screen, biochemical, wildtype MEKK3, multiplex bead flow cytometry, Alexa488-MEK5; Mitogen-activated protein kinase kinase kinase 3 (Homo sapiens), Q99759; actives 1.4% (n = 290,000); bead-based flow cytometry, Alexa488-MEK5 binding to MEKK3; actives lie on both sides; 0 = blocked by unlabeled MEK5, 100 = vehicle; binding response (% of control), % at 10 µM;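 active = binding response more than 3 SD above or below the average of its plate-row segment, actives on both sides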;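 also: Alexa488 bead fluorescence after subtracting the streptavidin-only scavenger bead signal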
Target sequence (Q99759 whole entry, looked up): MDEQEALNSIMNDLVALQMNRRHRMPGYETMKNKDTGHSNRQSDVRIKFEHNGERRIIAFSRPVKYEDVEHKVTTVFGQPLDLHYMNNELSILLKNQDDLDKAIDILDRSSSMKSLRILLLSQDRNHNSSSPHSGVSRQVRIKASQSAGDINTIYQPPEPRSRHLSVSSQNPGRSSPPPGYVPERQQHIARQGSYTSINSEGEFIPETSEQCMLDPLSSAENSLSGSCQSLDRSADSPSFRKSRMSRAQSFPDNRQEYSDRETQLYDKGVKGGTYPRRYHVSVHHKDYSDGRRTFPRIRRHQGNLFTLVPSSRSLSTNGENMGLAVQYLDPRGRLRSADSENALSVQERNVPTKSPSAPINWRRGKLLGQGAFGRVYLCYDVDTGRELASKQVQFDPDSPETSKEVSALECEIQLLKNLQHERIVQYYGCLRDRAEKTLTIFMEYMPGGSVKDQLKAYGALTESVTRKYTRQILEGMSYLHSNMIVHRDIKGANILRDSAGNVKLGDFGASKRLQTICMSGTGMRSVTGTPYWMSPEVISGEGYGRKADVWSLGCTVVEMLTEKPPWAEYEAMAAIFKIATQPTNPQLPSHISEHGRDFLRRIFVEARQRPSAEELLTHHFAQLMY
MEKK2wt confirm: modulators of MEK5 binding to wildtype MEKK2, confirmation, biochemical, single concentration, multiplex bead flow cytometry. AID 1892, 2009. shares compounds with MEKK3 PB1 HTS. actives 2.4% (n = 5,900). Alexa488-MEK5 binding to MEKK2 WT; actives lie on both sides. binding response (% of control), % at 10 µM; in the data active = binding response below about 16% or above about 210%; inactive = in between
MEKK2mut confirm: mutant MEKK2 PB1-MEK5 binding signal retest – biochemical, single concentration, multiplex bead flow cytometry, confirmation | shares compounds with MEKK3 PB1 HTS | Alexa488-MEK5 binding to MEKK2 mutant | percent response, % at 10 µM | actives 2% (n = 5,900); in the data active = percent response mostly above about 71%, no sharp cut-off; inactive = mostly below about 38%;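 also: higher means compound restores mutant binding toward wildtype level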
MEKK3 confirm: MEKK3 wild-type PB1 binding to MEK5, inhibitors, confirmation, biochemical, bead multiplex flow cytometry, single concentration, wildtype | actives 1.8% (n = 5,900) | shares compounds with MEKK3 PB1 HTS | binding response (% of control), % at 10 µM | Alexa488-MEK5 binding to MEKK3; hits give low values;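 active = binding response below 72% of control, or above a set upper limit, though filed actives all read lower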;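 also: 100% = DMSO only wells and 0% = binding blocked by excess unlabeled MEK5; lower values mean stronger disruption of MEK5 binding to MEKK3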
Starred values were filed as active, the others as inactive; x = no result shown; [ ] = another dose, or the depositor's remark.

SMILES	MEKK2 WT-MEK5	ABCG2 inh	Efflux pump mplx	ABCB1 inh	MEKK2mut PB1 HTS	MEKK3 PB1 HTS	MEKK2wt confirm	MEKK2mut confirm	MEKK3 confirm
CCN1CCN(Cc2ccc(NC(=O)c3ccc(C)c(NC(=O)C(=O)c4c[nH]c5ccccc45)c3)cc2C(F)(F)F)CC1	301*	x	0	x	95*	113	239*	172*	113
O=C(c1cc(COc2c(F)cccc2F)on1)N1C[C@H]2CC[C@H]1C2	68	x	0	x	-24	49*[inhibitor]	18	-26	39*
Cc1ccccc1OCCNC(=O)CNC(=O)c1ccccc1O	76	5	0	0	-9	79*[inhibitor]	103	4	103
CCCCn1c(O)c(N=Nc2ccccc2O)c2ccccc21	x	x	0	x	x	x	x	x	x
COc1cc(OC)cc(C(=O)NCc2ccc3c(c2)cc(C)n3C)c1	x	-2	0	1	-21	47*[inhibitor]	70	-12	85
COc1ccc(COC(=O)N/N=C(\C)CC(=O)Nc2ccc(Cl)cn2)cc1	100	x	0	x	12	107	x	x	x
O=C(NCCc1c[nH]c2ccccc12)C(=O)NCC(c1ccco1)N1CCN(c2ccc(F)cc2)CC1 (stereo not drawn)	107	20	-1	1	0	129*	96	-6	102
C/C(=N\NC(=O)c1cc(O)cc(O)c1)c1ccc(NC(=O)Cc2ccccc2)cc1	68*[inhibitor]	x	0	x	-7	71*[inhibitor]	63	-17	70*
COCCNC(=S)NC1CC2CCCC(C1)N2Cc1cccs1 (stereo not drawn)	86	3	0	1	-10	82*[inhibitor]	99	-2	97
Cc1noc(/C=C/c2cccs2)c1S(=O)(=O)N1CCC(C(=O)NCCCN2CCC(C)CC2)CC1	186*	1	0	0	57*	106	115	7	103
CCN1/C(=C/C=C/C=C/c2sc3ccccc3[n+]2CC)Sc2ccccc21	15*[inhibitor]	0	0.8*	-1	-8	18*[inhibitor]	40	-28	26*
COc1ccc(S(=O)(=O)N(C)C[C@H]2Oc3ccc(NC(=O)Nc4c(C)noc4C)cc3C(=O)N([C@H](C)CO)C[C@@H]2C)cc1	x	x	-1	x	x	x	x	x	x
CC(=O)Nc1ccc(/C(C)=N/NS(=O)(=O)c2ccccc2)cc1	107	6	0	1	0	128*	108	5	106
O=C(OCC(=O)N(C1CCCCC1)C1CCCCC1)c1cnccn1	x	-2	0	-2	x	x	x	x	x
Cc1csc(NC(=O)c2c(O)c3c(n(CC(C)C)c2=O)CCCC3)n1	97	3	0	1	-2	99	x	x	x
COCCNC(=S)N1CCc2cc(OC)c(OC)cc2C1COc1ccc(F)cc1 (stereo not drawn)	95	9	0	5	-2	93	x	x	x
O=C(NCc1ccco1)c1ccc(Cn2c(=O)c3ccccc3n(Cc3cccc(F)c3)c2=O)cc1	89	5	0	4	1	105	x	x	x
COc1cc(C)ccc1OCCCOc1c(Cl)cccc1Cl	106	21	0	1	0	133*	102	-2	102
Cc1nc2ccc(Cl)cc2c(-c2ccccc2)c1CC(=O)O	97	10	0	0	-2	98	x	x	x
